Test results: ChEMBL document CHEMBL4665656, “Toxicity, bioactivity, release of HS in vivo and pharmaco-kinetics of HS-donors with thiophosphamide structure” (Eur J Med Chem, 2019)

Legend:
[1] = Induction of H2S generation assessed as Cmax Induction of H2S generation assessed as Cmax at 150 uM incubated at 37 degC and pH 7.4 by fluorescence spectrophotometry; assay type: functional
Method in brief: (§1)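 Donor at 150 µM final, mixed with 200 µM sulfonyl-azide fluorescent probe in buffer/acetonitrile (1:9) at set pH. Cuvette held in a water bath at 22 °C or 37 °C, with fluorescence read three times at intervals. H2S was quantified from a Na2S standard curve (0–200 µM, probe 200 µM).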

[2] = Induction of H2S generation assessed as Cmax Induction of H2S generation assessed as Cmax at 150 uM incubated at 37 degC and pH 8 by fluorescence spectrophotometry; assay type: functional; method in brief: as §1
[3] = Induction of H2S generation assessed as Cmax at 150 uM incubated at 37 degC and pH 5 by fluorescence spectrophotometry; assay type: functional; method in brief: as §1
[4] = Induction of H2S generation assessed as Cmax at 150 uM incubated at 37 degC and pH 1.2 by fluorescence spectrophotometry; assay type: functional; method in brief: as §1
[5] = Induction of H2S generation assessed as Cmax at 150 uM incubated at 22 degC and pH 7.4 by fluorescence spectrophotometry; assay type: functional; method in brief: as §1
[6] = Induction of H2S generation assessed as Cmax at 150 uM incubated at 22 degC and pH 8 by fluorescence spectrophotometry; assay type: functional; method in brief: as §1
[7] = Induction of H2S generation assessed as Cmax at 150 uM incubated at 22 degC and pH 5 by fluorescence spectrophotometry; assay type: functional; method in brief: as §1
[8] = Induction of H2S generation assessed as Cmax at 150 uM incubated at 22 degC and pH 1.2 by fluorescence spectrophotometry; assay type: functional; method in brief: as §1
HeLa = assay: Cytotoxicity in human HeLa cells assessed as growth inhibition incubated for 24 hrs by MTT assay; assay type: functional, cell-based
Method in brief: (§2)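 Cells were grown in RPMI 1640 with 10% FBS at 37 °C and 10% CO2, seeded at 6×10^3 cells/well. Exposure was 24 h, with viability by MTT, in triplicate cultures. IC50 was reported as mean ± SD.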

A549 = assay: Cytotoxicity in human A549 cells assessed as growth inhibition incubated for 24 hrs by MTT assay; assay type: functional, cell-based; conditions: A549, 24 h; method in brief: as §2
HepG2 = assay: Cytotoxicity in human HePG2 cells assessed as growth inhibition incubated for 24 hrs by MTT assay; assay type: functional, cell-based; conditions: HepG2, 24 h; method in brief: as §2
MCF7 = assay: Cytotoxicity in human MCF-7 cells assessed as growth inhibition incubated for 24 hrs by MTT assay; assay type: functional, cell-based; conditions: MCF7, 24 h; method in brief: as §2
HT-29 = assay: Cytotoxicity in human HT-29 cells assessed as growth inhibition incubated for 24 hrs by MTT assay; assay type: functional, cell-based; conditions: HT-29, 24 h; method in brief: as §2
WI-38 = assay: Cytotoxicity in human W138 cells assessed as growth inhibition incubated for 24 hrs by MTT assay; assay type: cell-based; conditions: WI-38, 24 h; method in brief: as §2
[9] = Induction of H2S generation assessed as half life at 150 uM incubated at 22 degC and pH 1.2 by fluorescence spectrophotometry; assay type: functional; method in brief: as §1
[10] = Induction of H2S generation assessed as half life at 150 uM incubated at 22 degC and pH 5 by fluorescence spectrophotometry; assay type: functional; method in brief: as §1
[11] = Induction of H2S generation assessed as half life at 150 uM incubated at 22 degC and pH 7.4 by fluorescence spectrophotometry; assay type: functional; method in brief: as §1
[12] = Induction of H2S generation assessed as half life at 150 uM incubated at 22 degC and pH 8 by fluorescence spectrophotometry; assay type: functional; method in brief: as §1
[13] = Induction of H2S generation assessed as half life at 150 uM incubated at 37 degC and pH 1.2 by fluorescence spectrophotometry; assay type: functional; method in brief: as §1
[14] = Induction of H2S generation assessed as half life at 150 uM incubated at 37 degC and pH 5 by fluorescence spectrophotometry; assay type: functional; method in brief: as §1
[15] = Induction of H2S generation assessed as half life at 150 uM incubated at 37 degC and pH 7.4 by fluorescence spectrophotometry; assay type: functional; method in brief: as §1
[16] = Induction of H2S generation assessed as half life at 150 uM incubated at 37 degC and pH 8 by fluorescence spectrophotometry; assay type: functional; method in brief: as §1

Row | SMILES | Cmax [2] | Cmax [3] | Cmax [4] | Cmax [5] | Cmax [6] | Cmax [7] | Cmax [8] | IC50 (HeLa) | IC50 (A549) | IC50 (HepG2) | IC50 (MCF7) | IC50 (HT-29) | IC50 (WI-38) | T1/2 [9] | T1/2 [10] | T1/2 [11] | T1/2 [12] | T1/2 [13] | T1/2 [14] | T1/2 [15] | also measured
1 | S=P1(c2ccccc2)NCCO1 (stereo not given) | 35.4 µM | 37 µM | 35.6 µM | 29.9 µM | 29.7 µM | 29.9 µM | 30 µM | 930 µM | 622 µM | 775 µM | 798 µM | 539 µM | 759 µM | 33.8 min | 32.7 min | 31.9 min | 31.3 min | 31.9 min | 32.6 min | 32.2 min | Cmax [1]: 31.1 µM; T1/2 [16]: 33.6 min
2 | S=P1(c2ccccc2)OCCCO1 | 35.7 µM | 37.4 µM | 38.4 µM | 24.4 µM | 25.7 µM | 25.7 µM | 24.8 µM | 1280 µM | 569 µM | 612 µM | 853 µM | 991 µM | 653 µM | 33.5 min | 35.8 min | 34.6 min | 33 min | 34.2 min | 34.7 min | 33 min | Cmax [1]: 27.2 µM; T1/2 [16]: 35.8 min
3 | CC[C@H](C)[C@H](NP(O)(=S)c1ccccc1)C(=O)O (stereo not given in full) | 122 µM | 123 µM | 123 µM | 117 µM | 117 µM | 117 µM | 119 µM | 972 µM | 236 µM | 604 µM | 601 µM | 782 µM | 658 µM | 2.04 min | 2.87 min | 3.65 min | 4.04 min | 1.53 min | 2.72 min | 2.91 min | Cmax [1]: 123 µM; T1/2 [16]: 4.17 min
4 | CC(C)[C@H](NP(O)(=S)c1ccccc1)C(=O)O (stereo not given in full) | 124 µM | 126 µM | 125 µM | 122 µM | 122 µM | 122 µM | 121 µM | 809 µM | 294 µM | 690 µM | 542 µM | 602 µM | 546 µM | 2.13 min | 2.42 min | 3.11 min | 4.42 min | 1.55 min | 2.25 min | 2.84 min | Cmax [1]: 125 µM; T1/2 [16]: 3.62 min
5 | O=c1[nH]cc(F)c(=O)[nH]1 [FLUOROURACIL] |  |  |  |  |  |  |  | 120 µM | 104 µM | 112 µM | 136 µM | 146 µM | 202 µM |  |  |  |  |  |  |  | 
6 | S=P1(c2ccccc2)NCCCN1 | 35.7 µM | 35.5 µM | 35.7 µM | 27.2 µM | 27.1 µM | 27.2 µM | 27 µM | 793 µM | 876 µM | 801 µM | 850 µM | 600 µM | 381 µM | 29.2 min | 29.8 min | 27.5 min | 29 min | 27.8 min | 29.6 min | 27.1 min | T1/2 [16]: 28.4 min
7 | O=C(O)[C@@H]1CCCN1P(O)(=S)c1ccccc1 (stereo not given in full) | 4.3 µM | 4.2 µM | 4.2 µM | 4 µM | 4.1 µM | 4.2 µM | 4 µM | 839 µM | 519 µM | 816 µM | 874 µM | 932 µM | 872 µM | 10.9 min | 10.6 min | 9.27 min | 10.8 min | 10.4 min | 9.15 min | 9.92 min | Cmax [1]: 4.2 µM; T1/2 [16]: 9.83 min
8 | CC(C)C[C@H](NP(O)(=S)c1ccccc1)C(=O)O (stereo not given in full) | 116 µM | 118 µM | 119 µM | 112 µM | 111 µM | 112 µM | 113 µM | 835 µM | 273 µM | 415 µM | 643 µM | 756 µM | 438 µM | 2.65 min | 3.25 min | 3.72 min | 4.44 min | 2.04 min | 2.75 min | 2.83 min | Cmax [1]: 118 µM; T1/2 [16]: 3.59 min
9 | S=P1(c2ccccc2)OCCO1 | 35.7 µM | 35.7 µM | 35.7 µM | 27.7 µM | 27.5 µM | 27.9 µM | 28.4 µM | 679 µM | 679 µM | 804 µM | 748 µM | 882 µM | 381 µM | 25.4 min | 25.1 min | 26.6 min | 26.5 min | 25.8 min | 27.9 min | 25.9 min | Cmax [1]: 29.1 µM; T1/2 [16]: 25 min
10 | S=P1(c2ccccc2)OCC2CCCN21 (stereo not given) | 33.7 µM | 36.8 µM | 36.2 µM | 26.9 µM | 27.1 µM | 27.1 µM | 27.1 µM | 984 µM |  | 531 µM | 920 µM | 636 µM | 503 µM | 29.9 min | 28.2 min | 27.3 min | 29.2 min | 27.8 min | 28.6 min | 28.9 min | Cmax [1]: 28.2 µM; T1/2 [16]: 27.5 min
11 | O=C(O)[C@H](Cc1ccccc1)NP(O)(=S)c1ccccc1 (stereo not given in full) | 127 µM | 129 µM | 129 µM | 122 µM | 120 µM | 121 µM | 122 µM | 712 µM | 237 µM | 671 µM | 663 µM | 542 µM | 690 µM | 2.37 min | 2.71 min | 3.54 min | 4.58 min | 1.53 min | 2.33 min | 2.61 min | Cmax [1]: 128 µM; T1/2 [16]: 4.7 min
12 | CSCC[C@H](NP(O)(=S)c1ccccc1)C(=O)O (stereo not given in full) | 118 µM | 120 µM | 120 µM | 112 µM | 113 µM | 113 µM | 114 µM | 919 µM | 309 µM | 286 µM | 671 µM | 826 µM | 546 µM | 2.68 min | 3.64 min | 3.32 min | 4.26 min | 2.2 min | 2.44 min | 2.83 min | Cmax [1]: 120 µM; T1/2 [16]: 3.55 min
13 | C[C@H](NP(O)(=S)c1ccccc1)C(=O)O (stereo not given in full) | 106 µM | 106 µM | 110 µM | 102 µM | 103 µM | 103 µM | 104 µM | 888 µM | 346 µM | 858 µM | 832 µM | 689 µM | 351 µM | 2.36 min | 3.32 min | 3.72 min | 4.33 min | 1.67 min | 2.23 min | 2.75 min | Cmax [1]: 108 µM; T1/2 [16]: 3.4 min
14 | S=P1(c2ccccc2)NCCN1 | 34.8 µM | 35.4 µM | 35.7 µM | 28.4 µM | 28.3 µM | 28.4 µM | 28.5 µM | 968 µM | 641 µM | 657 µM | 713 µM | 780 µM | 958 µM | 32.5 min | 31.1 min | 30.9 min | 30 min | 31.2 min | 32.9 min | 31.1 min | Cmax [1]: 29.9 µM; T1/2 [16]: 31.6 min
